From ChEMBL document CHEMBL3244289, “Synthesis and antibacterial activity of 2'-substituted chelocardin analogues” (1979)
Activity calls are given as the source filed them. The calls are words filed in the database; no cut-off is given here.

Legend:
[1] = tested on: Streptococcus pyogenes; assay: Antibacterial activity against Streptococcus pyogenes C-203 by two-fold agar dilution method; assay type: functional
Outline: (§1)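 MIC determined by twofold serial dilution in brain-heart infusion agar. Values are reported in µg/mL.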

[2] = tested on: Proteus mirabilis; assay: Antibacterial activity against Proteus mirabilis infected in sc dosed mouse assessed as protection against bacterial infection; assay type: functional
Outline: (§2)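 Mice were challenged intraperitoneally with Proteus mirabilis, and compound was given by the line's route (oral or subcutaneous). The CD50 is the total dose in mg/kg that protects 50% of challenged mice.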

[3] = tested on: Proteus mirabilis; assay: Antibacterial activity against Proteus mirabilis by two-fold agar dilution method; assay type: functional; outline: as §1
[4] = tested on: Proteus vulgaris; assay: Antibacterial activity against Proteus vulgaris by two-fold agar dilution method; assay type: functional; outline: as §1
[5] = tested on: Staphylococcus aureus; assay: Antibacterial activity against Staphylococcus aureus Smith by two-fold agar dilution method; assay type: functional; outline: as §1
[6] = tested on: Staphylococcus aureus; assay: Antibacterial activity against Staphylococcus aureus 45 by two-fold agar dilution method; assay type: functional; outline: as §1
[7] = tested on: Escherichia coli; assay: Antibacterial activity against Escherichia coli Juhl by two-fold agar dilution method; assay type: functional; outline: as §1
[8] = tested on: Pseudomonas aeruginosa; assay: Antibacterial activity against Pseudomonas aeruginosa by two-fold agar dilution method; assay type: functional, organism-based; outline: as §1
[9] = tested on: Enterococcus; assay: Antibacterial activity against Enterococcus 89 by two-fold agar dilution method; assay type: functional; outline: as §1
[10] = tested on: Salmonella typhi; assay: Antibacterial activity against Salmonella typhi by two-fold agar dilution method; assay type: functional, Salmonella enterica subsp. enterica serovar Typhi; conditions: Salmonella enterica
Outline: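 MIC in µg/mL by twofold serial agar dilution on brain-heart infusion agar.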

[11] = tested on: Klebsiella pneumoniae; assay: Antibacterial activity against Klebsiella pneumoniae 8045 by two-fold agar dilution method; assay type: functional; outline: as §1
[12] = tested on: Proteus mirabilis; assay: Antibacterial activity against Proteus mirabilis infected in po dosed mouse assessed as protection against bacterial infection; assay type: functional; outline: as §2
[13] = tested on: Pasteurella multocida; assay: Antibacterial activity against Pasteurella multocida 10544 by two-fold agar dilution method; assay type: functional; outline: as §1

Structure (SMILES) | MIC [1] [µg/mL] | CD50 [2] [mg/kg] | MIC [3] [µg/mL] | MIC [4] [µg/mL] | MIC [5] [µg/mL] | MIC [6] [µg/mL] | MIC [7] [µg/mL] | Activity [8] | MIC [9] [µg/mL] | MIC [10] [µg/mL] | MIC [11] [µg/mL] | CD50 [12] [mg/kg] | MIC [13] [µg/mL]
C/C(=N\c1ccc(S(N)(=O)=O)cc1)C1=C(O)[C@H](N)[C@@H]2Cc3c(c(O)c4c(O)c(C)ccc4c3C)C(=O)[C@]2(O)C1=O.Cl | 3.1 | 6.25 | 3.1 | 1.56 | 3.1 | 6.2 | 6.2 | inactive | 6.2 | 0.7 | 1.56 | <25 | 0.2
C/C(=N\N1CCN(C)CC1)C1=C(O)[C@H](N)[C@@H]2Cc3c(c(O)c4c(O)c(C)ccc4c3C)C(=O)[C@]2(O)C1=O.Cl | 3.1 | 12.5 | 6.2 | 6.2 | 6.2 | 6.2 | 6.2 | inactive | 12.5 | 3.1 | 3.1 | 25 | 0.78
CC(=O)NS(=O)(=O)c1ccc(/N=C(\C)C2=C(O)[C@H](N)[C@@H]3Cc4c(c(O)c5c(O)c(C)ccc5c4C)C(=O)[C@]3(O)C2=O)cc1.Cl | 3.1 | 6.25 | 6.2 | 3.1 | 3.1 | 6.2 | 6.2 | inactive | 12.5 | 1.5 | 1.56 | 100 | 0.78
CC(=O)N/N=C(\C)C1=C(O)[C@H](N)[C@@H]2Cc3c(c(O)c4c(O)c(C)ccc4c3C)C(=O)[C@]2(O)C1=O.Cl | 6.2 | 25 | 6.2 | 6.2 | 12.5 | 12.5 | 12.5 | inactive | 12.5 | 6.2 | 6.2 | 50 | 0.78
C/C(=N\N1CCN(CCO)CC1)C1=C(O)[C@H](N)[C@@H]2Cc3c(c(O)c4c(O)c(C)ccc4c3C)C(=O)[C@]2(O)C1=O.Cl | 3.1 | 25 | 3.1 | 3.1 | 6.2 | 12.5 | 6.2 | inactive | 6.2 | 1.56 | 1.56 | 100 | 0.39
CC(=O)C1=C(O)[C@H](N)[C@@H]2Cc3c(c(O)c4c(O)c(C)ccc4c3C)C(=O)[C@]2(O)C1=O.Cl [CETOCYCLINE HYDROCHLORIDE] | 3.1 | 12.5 | 1.56 | 1.56 | 3.1 | 6.2 | 6.2 | inactive | 6.2 | 1.5 | 3.1 | 200 | 0.39
C/C(=N\NC(=O)c1ccccc1O)C1=C(O)[C@H](N)[C@@H]2Cc3c(c(O)c4c(O)c(C)ccc4c3C)C(=O)[C@]2(O)C1=O.Cl | > 100 | – | > 100 | > 100 | > 100 | > 100 | > 100 | inactive | > 100 | > 100 | > 100 | – | 25
C/C(=N\NC(=O)Nc1ccccc1Cl)C1=C(O)[C@H](N)[C@@H]2Cc3c(c(O)c4c(O)c(C)ccc4c3C)C(=O)[C@]2(O)C1=O.Cl | 25 | – | 50 | 50 | 50 | 100 | 100 | inactive | 100 | 50 | 50 | – | 6.2
CCCC(=O)N/N=C(\C)C1=C(O)[C@H](N)[C@@H]2Cc3c(c(O)c4c(O)c(C)ccc4c3C)C(=O)[C@]2(O)C1=O.Cl | 25 | – | 12.5 | 12.5 | 50 | 50 | 50 | inactive | 50 | 12.5 | 12.5 | – | 1.56
C/C(=N\Nc1ccccc1)C1=C(O)[C@H](N)[C@@H]2Cc3c(c(O)c4c(O)c(C)ccc4c3C)C(=O)[C@]2(O)C1=O.Cl | 6.2 | – | 50 | 50 | 6.2 | 6.2 | 50 | inactive | 12.5 | 25 | 12.5 | – | 0.78
C/C(=N\NCCN(C)C)C1=C(O)[C@H](N)[C@@H]2Cc3c(c(O)c4c(O)c(C)ccc4c3C)C(=O)[C@]2(O)C1=O.Cl | 50 | – | 25 | 25 | 50 | 50 | 50 | inactive | 100 | 25 | 25 | – | 3.1
COc1ccc(/N=C(\C)C2=C(O)[C@H](N)[C@@H]3Cc4c(c(O)c5c(O)c(C)ccc5c4C)C(=O)[C@]3(O)C2=O)cc1.Cl | 3.1 | – | 6.2 | 3.1 | 12.5 | 12.5 | 25 | inactive | 6.2 | 3.1 | 3.1 | – | 0.78
C/C(=N\c1ccc(Br)cc1)C1=C(O)[C@H](N)[C@@H]2Cc3c(c(O)c4c(O)c(C)ccc4c3C)C(=O)[C@]2(O)C1=O.Cl | 12.5 | – | 6.2 | 6.2 | 12.5 | 12.5 | 25 | inactive | 25 | 3.1 | 3.1 | – | 0.39
C/C(=N\NC(=N)N)C1=C(O)[C@H](N)[C@@H]2Cc3c(c(O)c4c(O)c(C)ccc4c3C)C(=O)[C@]2(O)C1=O.Cl | 25 | 12.5 | 12.5 | 12.5 | 50 | 50 | 25 | inactive | 50 | 25 | 12.5 | 100 | 3.1
